Measurements from ChEMBL document CHEMBL1212777, “Novel VIM metallo-beta-lactamase variant from clinical isolates of Enterobacteriaceae from Algeria” (2010).
In brackets after ≈: the same amount, converted by molar mass.

Key:
Type in all cases: functional
[1] = tested on: Klebsiella pneumoniae; assay: Antimicrobial activity against Klebsiella pneumoniae 6828 strain expressing beta-lactamase VIM-19 by microdilution method in presence of 0.4 mM EDTA
Method in brief: (§1)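 Clinical isolates from intensive care patients. MICs by dilution on Mueller-Hinton agar, inoculum 10^4 CFU per spot, read after growth and interpreted by CA-SFM guidelines. Where the line names an inhibitor, it was held at a fixed level: clavulanic acid 2 μg/ml, tazobactam 4 μg/ml, or EDTA 0.4 mM.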

[2] = tested on: Escherichia coli; assay: Antimicrobial activity against Escherichia coli DH5alpha 2878 transformant expressing beta-lactamase VIM-19 by microdilution method
Method in brief: (§2)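 MIC by dilution on Mueller-Hinton agar, inoculum 10^4 CFU per spot, interpreted by CA-SFM guidelines. Inhibitor combinations where tested: clavulanic acid 2 μg/ml, tazobactam 4 μg/ml, EDTA 0.4 mM. Transconjugants came from rifampin-resistant E. coli C600 selected on rifampin 300 μg/ml plus cefotaxime 0.5 μg/ml. Transformants came from electroporation into E. coli DH5α selected on cefotaxime 0.5 μg/ml.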

[3] = tested on: Providencia stuartii; assay: Antimicrobial activity against Providencia stuartii 6858 strain expressing beta-lactamase VIM-19 by microdilution method; method in brief: as §1
[4] = tested on: Escherichia coli; assay: Antimicrobial activity against Escherichia coli harbouring plasmid BK-CMV expressing beta-lactamase VIM-19 by microdilution method; method in brief: as §2
[5] = tested on: Escherichia coli; assay: Antimicrobial activity against Escherichia coli DH5alpha harbouring plasmid BK-VIM-19 expressing beta-lactamase VIM-19 by microdilution method; method in brief: as §2
[6] = tested on: Escherichia coli; assay: Antimicrobial activity against Escherichia coli DH5alpha harbouring plasmid BK-VIM-19 expressing beta-lactamase VIM-19 by microdilution method in presence of 0.4 mM EDTA; method in brief: as §2
[7] = tested on: Escherichia coli; assay: Antimicrobial activity against Escherichia coli DH5alpha 2878 transformant expressing beta-lactamase VIM-19 by microdilution method in presence of 0.4 mM EDTA; method in brief: as §2
[8] = tested on: Escherichia coli; assay: Antimicrobial activity against Escherichia coli C600 2878 transconjugate expressing beta-lactamase VIM-19 by microdilution method; method in brief: as §2
[9] = tested on: Escherichia coli; assay: Antimicrobial activity against Escherichia coli 2603 strain expressing beta-lactamase VIM-19 by microdilution method; method in brief: as §1
[10] = tested on: Klebsiella pneumoniae; assay: Antimicrobial activity against Klebsiella pneumoniae 2878 strain expressing beta-lactamase VIM-19 […] in presence of 0.4 mM EDTA
[11] = tested on: Escherichia coli; assay: Antimicrobial activity against Escherichia coli 138 expressing beta-lactamase VIM-19 by microdilution method; method in brief: as §1
[12] = tested on: Providencia stuartii; assay: Antimicrobial activity against Providencia stuartii 6858 strain expressing beta-lactamase VIM-19 by microdilution method in presence of 0.4 mM EDTA; method in brief: as §1
[13] = tested on: Klebsiella pneumoniae; assay: Antimicrobial activity against Klebsiella pneumoniae 6828 strain expressing beta-lactamase VIM-19 by microdilution method; method in brief: as §1
[14] = tested on: Klebsiella pneumoniae; assay: Antimicrobial activity against Klebsiella pneumoniae 2878 strain expressing beta-lactamase VIM-19 by microdilution method; method in brief: as §1
[15] = tested on: Escherichia coli; assay: Antimicrobial activity against Escherichia coli 138 expressing beta-lactamase VIM-19 by microdilution method in presence of 0.4 mM EDTA; method in brief: as §2
[16] = tested on: Escherichia coli; assay: Antimicrobial activity against Escherichia coli 2603 strain expressing beta-lactamase VIM-19 by microdilution method in presence of 0.4 mM EDTA; method in brief: as §1
[17] = tested on: Escherichia coli; assay: Antimicrobial activity against Escherichia coli harbouring plasmidBK-CMV expressing beta-lactamase VIM-19 […] in presence of 0.4 mM EDTA
[18] = tested on: Escherichia coli; assay: Antimicrobial activity against Escherichia coli C600 2878 transconjugate expressing beta-lactamase VIM-19 by microdilution method in presence of 0.4 mM EDTA
Method in brief: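 Rifampin-resistant E. coli C600 recipient mated with the clinical strain. Transconjugants were selected on agar with rifampin 300 μg/ml plus cefotaxime 0.5 μg/ml. MICs by dilution on Mueller-Hinton agar, inoculum 10^4 CFU per spot, CA-SFM interpretation. Inhibitor at a fixed level: clavulanic acid 2 μg/ml or EDTA 0.4 mM.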

[19] = tested on: Escherichia coli; assay: Antimicrobial activity against Escherichia coli 138 expressing beta-lactamase VIM-19 by microdilution method in presence of 4 ug/ml Tazobactam; method in brief: as §2
[20] = tested on: Providencia stuartii; assay: Antimicrobial activity against Providencia stuartii 6858 strain expressing beta-lactamase VIM-19 by microdilution method in presence of 4 ug/ml Tazobactam; method in brief: as §1
[21] = tested on: Klebsiella pneumoniae; assay: Antimicrobial activity against Klebsiella pneumoniae 6828 strain expressing beta-lactamase VIM-19 […] in presence of 4 ug/ml Tazobactam
[22] = tested on: Escherichia coli; assay: Antimicrobial activity against Escherichia coli DH5alpha 2878 transformant expressing beta-lactamase VIM-19 […] in presence of 4 ug/ml Tazobactam
[23] = tested on: Escherichia coli; assay: Antimicrobial activity against Escherichia coli C600 2878 transconjugate expressing beta-lactamase VIM-19 by microdilution method in presence of 4 ug/ml Tazobactam; method in brief: as §2
[24] = tested on: Escherichia coli; assay: Antimicrobial activity against Escherichia coli harbouring plasmidBK-CMV expressing beta-lactamase VIM-19 […] in presence of 4 ug/ml Tazobactam
[25] = tested on: Klebsiella pneumoniae; assay: Antimicrobial activity against Klebsiella pneumoniae 2878 strain expressing beta-lactamase VIM-19 by microdilution method in presence of 4 ug/ml Tazobactam; method in brief: as §1
[26] = tested on: Escherichia coli; assay: Antimicrobial activity against Escherichia coli DH5alpha harbouring plasmid BK-VIM-19 expressing beta-lactamase VIM-19 by microdilution method in presence of 4 ug/ml Tazobactam; method in brief: as §2
[27] = tested on: Escherichia coli; assay: Antimicrobial activity against Escherichia coli 2603 strain expressing beta-lactamase VIM-19 […] in presence of 4 ug/ml Tazobactam

Row | Compound | MIC [1] [µg/mL] | MIC [2] [µg/mL] | MIC [3] [µg/mL] | MIC [4] [µg/mL] | MIC [5] [µg/mL] | MIC [6] [µg/mL] | MIC [7] [µg/mL] | MIC [8] [µg/mL] | MIC [9] [µg/mL] | MIC [10] [µg/mL] | MIC [11] [µg/mL] | MIC [12] [µg/mL] | MIC [13] [µg/mL] | MIC [14] [µg/mL] | MIC [15] [µg/mL] | MIC [16] [µg/mL] | MIC [17] [µg/mL] | also measured
1 | CC(C)(O/N=C(\C(=O)N[C@@H]1C(=O)N2C(C(=O)[O-])=C(C[n+]3ccccc3)CS[C@H]12)c1csc(N)n1)C(=O)O [CEFTAZIDIME] | 8 | 128 (≈ 234 µM) | 64 (≈ 117 µM) | 0.12 (≈ 0.22 µM) | 32 (≈ 58.5 µM) | 0.12 | 8 | 32 (≈ 58.5 µM) | 128 (≈ 234 µM) | 8 | 512 (≈ 937 µM) | 4 | 64 (≈ 117 µM) | 128 (≈ 234 µM) | 128 | 16 | 0.12 | 
2 | CO/N=C(\C(=O)N[C@@H]1C(=O)N2C(C(=O)O)=C(COC(N)=O)CS[C@H]12)c1ccco1 [CEFUROXIME] |  | 1020 (≈ 2410 µM) | 1020 (≈ 2410 µM) | 4 (≈ 9.43 µM) | 1020 (≈ 2410 µM) |  |  | 512 (≈ 1210 µM) | > 1020 |  | > 1020 |  | 1020 (≈ 2410 µM) | 1020 (≈ 2410 µM) |  |  |  | 
3 | CC(=O)OCC1=C(C(=O)O)N2C(=O)[C@@H](NC(=O)Cc3cccs3)[C@H]2SC1 [CEPHALOTHIN] |  | 2050 (≈ 5170 µM) | > 2050 | 4 (≈ 10.1 µM) | 1020 (≈ 2580 µM) |  |  | 1020 (≈ 2580 µM) | 2050 (≈ 5170 µM) |  | > 2050 |  | 2050 (≈ 5170 µM) | > 2050 |  |  |  | 
4 | C[C@@H](O)[C@H]1C(=O)N2C(C(=O)O)=C(SCCNC=N)C[C@H]12 [IMIPENEM ANHYDROUS] | < 0.12 | 8 (≈ 26.7 µM) | 16 (≈ 53.4 µM) |  | 16 (≈ 53.4 µM) | < 0.12 | < 0.12 | 4 (≈ 13.4 µM) | 16 (≈ 53.4 µM) | 0.5 | 32 (≈ 107 µM) | 0.5 | 4 (≈ 13.4 µM) | 64 (≈ 214 µM) | 0.5 | 0.25 | < 0.12 | MIC [18]: < 0.12 µg/mL
5 | C[C@@H](O)[C@H]1C(=O)N2C(C(=O)O)=C(S[C@@H]3CN[C@H](C(=O)N(C)C)C3)[C@H](C)[C@H]12 [MEROPENEM] | < 0.12 | 8 (≈ 20.9 µM) | 8 (≈ 20.9 µM) | < 0.12 | 8 (≈ 20.9 µM) | < 0.12 | < 0.12 | 1 (≈ 2.61 µM) | 8 (≈ 20.9 µM) | < 0.12 | 16 (≈ 41.7 µM) | < 0.12 | 4 (≈ 10.4 µM) | 32 (≈ 83.4 µM) | < 0.12 | < 0.12 | < 0.12 | MIC [18]: < 0.12 µg/mL
6 | CCN1CCN(C(=O)N[C@@H](C(=O)N[C@@H]2C(=O)N3[C@@H]2SC(C)(C)[C@@H]3C(=O)O)c2ccccc2)C(=O)C1=O [PIPERACILLIN] |  | 1020 (≈ 1980 µM) | 256 (≈ 495 µM) | 2 (≈ 3.86 µM) | 512 (≈ 989 µM) |  |  | 512 (≈ 989 µM) | > 2050 |  | > 2050 |  | 1020 (≈ 1980 µM) | 2050 (≈ 3960 µM) |  |  |  | MIC [19]: 2050 µg/mL; MIC [20]: 256 µg/mL; MIC [21]: 1020 µg/mL; MIC [22]: 1020 µg/mL; MIC [23]: 512 µg/mL; MIC [24]: 2 µg/mL; MIC [25]: 2050 µg/mL; MIC [26]: 512 µg/mL; MIC [27]: 1020 µg/mL
7 | CC1(C)S[C@@H]2[C@H](NC(=O)[C@H](C(=O)O)c3ccsc3)C(=O)N2[C@H]1C(=O)O [TICARCILLIN] |  | > 2050 | > 2050 | 2 (≈ 5.2 µM) | > 2050 |  |  | > 2050 | > 2050 |  | > 2050 |  | > 2050 | > 2050 |  |  |  | 
